Assay results published in ChEMBL document CHEMBL1687863, “Terpenoids and norlignans from Metasequoia glyptostroboides” (J Nat Prod, 2011).

These compounds were tested on HL-60 (assay: Cytotoxicity against human HL60 cells after 48 hrs by MTT assay). Conditions: HL-60, 48 h.
Assay type: functional, cell-based
How it was run: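 Cells seeded 12 h before treatment, then exposed continuously to a range of compound concentrations for 48 h. MTT added for a further 4 h, followed by 20% SDS and 12 h at room temperature. OD read at 595 nm; IC50 calculated by the Reed and Muench method.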

Row | Compound | IC50 [µM]
1 | C=C[C@]1(C)CC2=C(C[C@@H]1O)[C@@]1(C)CCC[C@@](C)(C(=O)O)[C@@H]1CC2 | > 40
2 | C=C1C=C[C@@H](C(C)C)[C@]12CC=C(C(=O)O)CC2 | > 40
3 | COc1ccc([C@H]2[C@@H]([C@H](O)c3ccc(OC)c(OC)c3)OC[C@H]2O)cc1 | > 40
4 | COc1ccc([C@H]2[C@@H]([C@H](OC(=O)[C@](OC)(c3ccccc3)C(F)(F)F)c3ccc(OC)c(OC)c3)OC[C@H]2OC(=O)[C@](OC)(c2ccccc2)C(F)(F)F)cc1 | > 40
5 | COc1ccc([C@H]2[C@@H]([C@H](OC(=O)[C@@](OC)(c3ccccc3)C(F)(F)F)c3ccc(OC)c(OC)c3)OC[C@H]2OC(=O)[C@@](OC)(c2ccccc2)C(F)(F)F)cc1 | > 40
6 | C=CC(=C)CC[C@@H]1[C@@]2(C)CCC[C@](C)(COC(=O)/C=C/c3ccc(O)cc3)[C@@H]2CC[C@@]1(C)O | 14.3
7 | C=C(C)C(CC)CC[C@@H](C)[C@H]1CC[C@@]2(C)[C@@H]3CC[C@@H](C(C)(C)O)[C@@]4(CCC(=O)O)C[C@@]34CC[C@]12C (some centres not stated) [METASEGLYPTORIN A] | > 40
8 | COc1cc(/C=C/[C@@H](c2ccc(O)c(OC)c2)[C@H](O)CO)ccc1O [METASEQUIRIN D] | > 40
9 | COc1cc([C@H]2[C@@H]([C@H](O)c3ccc(O)c(OC)c3)OC[C@H]2O)ccc1O [METASEQUIRIN E] | > 40
10 | COc1cc([C@@H](O)[C@H]2OC[C@@H](O)[C@H]2c2ccc(O)cc2)ccc1O [METASEQUIRIN F] | > 40
11 | C=C1CC[C@H]2[C@](C)(O)[C@H](C)CC[C@]2(C)[C@H]1CC/C(C)=C/C(=O)O [METASEQUOIC ACID C] | > 40
12 | OC[C@@H](O)[C@@H](/C=C/c1ccc(O)cc1)c1ccc(O)c(O)c1 [SEQUIRIN C] | 5.5
